Measurements as given in ChEMBL document CHEMBL3244043, “Nucleoside 5'-monophosphate analogues. Synthesis of 5'-sulfamino-5'-deoxynucleosides” (J Med Chem, 1978).
Calls of active or inactive are those of the source. The calls are words filed in the database; no cut-off is given here.

Assays:
[1] = Stability of the compound in NaOH assessed as cleavage of sulfamino group at 23 degC after 24 hrs; assay type: physicochemical
How it was run: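 Compound exposed to 0.1 M NaOH at 23 °C for 24 h, then examined for any cleavage of the 5'-sulfamino group.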

[2] = Drug degradation in HCl assessed as hydrolysis of 5'-sulfamino group to form amino nucleoside at 23 degC after 24 hrs; assay type: physicochemical; settings: read-out: Drug degradation
How it was run: (§1)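 Compound held in 0.1 M HCl at 23 °C for 24 h. Hydrolysis reported as percent cleavage of the 5'-sulfamino group, giving the amino nucleoside, and of the glycosidic bond, giving adenine.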

[3] = Drug degradation in HCl assessed as hydrolysis of glycosidic linkage to form adenine at 23 degC after 24 hrs; assay type: physicochemical; settings: read-out: Drug degradation; how it was run: as §1
[4] = tested on: Human alphaherpesvirus 1; experiment: Antiviral activity against Herpes simplex virus type 1 infected in African green monkey CV1 cells assessed as inhibition of viral replication at 10^-4 M; assay type: functional, organism-based; settings: CV-1
[5] = tested on: Enterococcus faecalis; experiment: Antibacterial activity against Streptococcus faecalis assessed as growth inhibition at 1 x 10^-3 M relative to control; assay type: functional; settings: read-out: GI
[6] = tested on: Escherichia coli; experiment: Antibacterial activity against Escherichia coli K-12 assessed as growth inhibition at 1 x 10^-3 M relative to control; assay type: functional; settings: read-out: GI
[7] = tested on: Escherichia coli; experiment: Antibacterial activity against Escherichia coli B assessed as growth inhibition at 1 x 10^-3 M relative to control; assay type: functional; settings: read-out: GI
[8] = tested on: L1210; experiment: Cytotoxicity against mouse L1210 cells assessed as growth inhibition at 1 x 10^-3 M; assay type: functional, cell-based
[9] = tested on: L1210; experiment: Cytotoxicity against mouse L1210 cells assessed as cell growth at 1 x 10^-4 M; assay type: functional, cell-based
[10] = tested on: Human alphaherpesvirus 1; experiment: Antiviral activity against Herpes simplex virus type 1 infected in African green monkey CV1 cells assessed as inhibition of viral replication at 1 x 10^-5 M relative to control; assay type: functional; settings: Human alphaherpesvirus 1, CV-1
[11] = tested on: Human alphaherpesvirus 1; experiment: Antiviral activity against Herpes simplex virus type 1 infected in African green monkey CV1 cells assessed as inhibition of viral replication at 1 x 10^-4 M relative to control; assay type: functional; settings: Human alphaherpesvirus 1, CV-1
[12] = Cytotoxicity against African green monkey CV1 cells assessed as effect on cell growth at 1 x 10^-4 M; assay type: cell-based; settings: chlorocebus aethiops, cv-1, 100 µM

| Stability [1] | degraded at 24 h [2] [%] | degraded at 24 h [3] [%] | Structure (SMILES) | inhibition [4] | inhibition of growth at 1000 µM [5] [%] | inhibition of growth at 1000 µM [6] [%] | inhibition of growth at 1000 µM [7] [%] | growth inhibition (GI) [8] | Activity [9] | inhibition at 10 µM [10] [%] | inhibition at 100 µM [11] [%] | Activity [12] |
| --- | --- | --- | --- | --- | --- | --- | --- | --- | --- | --- | --- | --- |
| Stable | 0.75 | 16 | Nc1ncnc2c1ncn2[C@@H]1O[C@H](CNS(=O)(=O)O)[C@@H](O)[C@H]1O | inactive | < 10 | < 10 | < 10 | inactive | inactive |  |  |  |
| Stable | 2.4 |  | Cc1cn([C@H]2C[C@H](O)[C@@H](CNS(=O)(=O)O)O2)c(=O)[nH]c1=O |  | < 10 | < 10 | < 10 | inactive | inactive | 35 | 70 | Non-toxic |
